Laboratory results as given in ChEMBL document CHEMBL3272290, “Contragestational agents. 1. Steroidal O-aryloximes” (J Med Chem, 1977).
Active and inactive are the calls of the source. The rule behind the calls is not given here.

How the values were obtained:
[1] = tested on: Rattus norvegicus; test: Antifertility activity in Wistar rat assessed as inhibition of preimplantive gestation by measuring resorptions at 20 mg/kg, po administered in days 9 to 12 of pregnancy measured on day 21; format: functional; design: scale not given: the % may be the effect or the level left
Method in brief: (§1)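 Groups of five pregnant female Wistar-derived rats dosed orally on days 9–12 of pregnancy, in sesame oil at 0.5 mL per 200 g body weight. Read-out was the percentage of resorptions.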

[2] = tested on: Rattus norvegicus; test: Antifertility activity in Wistar rat assessed as inhibition of preimplantive gestation by measuring resorptions at 5 mg/kg, po administered in days 9 to 12 of pregnancy measured on day 21; format: functional; design: scale not given: the % may be the effect or the level left; method in brief: as §1
[3] = tested on: Rattus norvegicus; test: Antifertility activity in Wistar rat assessed as inhibition of preimplantive gestation by measuring resorptions at 50 mg/kg, po administered in days 9 to 12 of pregnancy measured on day 21; format: functional; design: scale not given: the % may be the effect or the level left; method in brief: as §1
[4] = tested on: Rattus norvegicus; test: Antifertility activity in Wistar rat assessed as inhibition of preimplantive gestation by measuring resorptions at 2.5 mg/kg, po administered in days 9 to 12 of pregnancy measured on day 21; format: functional; design: scale not given: the % may be the effect or the level left; method in brief: as §1
[5] = tested on: Rattus norvegicus; test: Androgenic activity in po dosed castrate immature Wistar rat assessed as dose required to produce significant increase in ventral prostate weight administered qd for 7 days; format: functional; details: Prostate gland, 168 h, read-out: MED
Method in brief: (§2)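 Castrated immature rats dosed orally once a day for 7 days, in sesame oil at 0.2 mL per dose. Read-out was ventral prostate weight. Potency is expressed relative to 17-methyltestosterone. MED is the smallest tested dose giving a significant rise in ventral prostate weight.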

[6] = tested on: Rattus norvegicus; test: Antifertility activity in Wistar rat assessed as inhibition of preimplantive gestation by measuring resorptions at 2.5 mg/kg, po administered in day 11 of pregnancy measured on day 21; format: functional, organism-based; design: dose 2.5 mg/kg
[7] = tested on: Rattus norvegicus; test: Antifertility activity in Wistar rat assessed as inhibition of preimplantive gestation by measuring resorptions at 5 mg/kg, po administered in days 1 to 6 of pregnancy measured on day 21; format: functional, organism-based; design: dose 5 mg/kg
[8] = tested on: Rattus norvegicus; test: Estrogenic activity in rat at 10 to 100 mg/kg; format: functional, organism-based
[9] = tested on: Oryctolagus cuniculus; test: Estrogenic activity in rabbit at 10 to 100 mg/kg; format: functional, organism-based
[10] = tested on: Rattus norvegicus; test: Androgenic activity in rat at 10 to 100 mg/kg; format: functional, organism-based
[11] = tested on: Oryctolagus cuniculus; test: Androgenic activity in rabbit at 10 to 100 mg/kg; format: functional, organism-based
[12] = tested on: Rattus norvegicus; test: Progestational activity in rat at 10 to 100 mg/kg; format: functional, organism-based
[13] = tested on: Oryctolagus cuniculus; test: Progestational activity in rabbit at 10 to 100 mg/kg; format: functional, organism-based
[14] = tested on: Rattus norvegicus; test: Antiestrogenic activity in rat at 10 to 100 mg/kg; format: functional, organism-based
[15] = tested on: Oryctolagus cuniculus; test: Antiestrogenic activity in rabbit at 10 to 100 mg/kg; format: functional, organism-based
[16] = tested on: Rattus norvegicus; test: Antiandrogenic activity in rat at 10 to 100 mg/kg; format: functional, organism-based
[17] = tested on: Oryctolagus cuniculus; test: Antiandrogenic activity in rabbit at 10 to 100 mg/kg; format: functional, organism-based
[18] = tested on: Rattus norvegicus; test: Antiprogestational activity in rat at 10 to 100 mg/kg; format: functional, organism-based
[19] = tested on: Oryctolagus cuniculus; test: Antiprogestational activity in rabbit at 10 to 100 mg/kg; format: functional, organism-based
[20] = tested on: Rattus norvegicus; test: Toxicity in rat assessed as adverse effect at 10 to 100 mg/kg; format: organism-based; design: dose 10-100 mg/kg; details: in vivo
[21] = tested on: Oryctolagus cuniculus; test: Toxicity in rabbit assessed as adverse effect at 10 to 100 mg/kg; format: organism-based; design: dose 10-100 mg/kg; details: in vivo
[22] = tested on: Rattus norvegicus; test: Androgenic activity in castrate immature Wistar rat at 2.5 mg/kg, po qd for 7 days relative to 17-methyl-testosterone; format: functional; method in brief: as §2
[23] = tested on: Rattus norvegicus; test: Antifertility activity in Wistar rat assessed as inhibition of preimplantive gestation by measuring resorptions at 36 mg/kg, po administered in days 9 to 12 of pregnancy measured on day 21; format: functional; design: scale not given: the % may be the effect or the level left
Method in brief: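 Given orally in sesame oil (0.5 mL per 200 g body weight) to groups of five female Wistar-derived rats on days 9–12 of pregnancy. Outcome scored as percent resorptions.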

[24] = tested on: Rattus norvegicus; test: Antifertility activity in Wistar rat assessed as inhibition of preimplantive gestation by measuring resorptions at 10 mg/kg, po administered in days 9 to 12 of pregnancy measured on day 21; format: functional; design: scale not given: the % may be the effect or the level left; method in brief: as §1
[25] = tested on: Rattus norvegicus; test: Androgenic activity in castrate immature Wistar rat at 10 mg/kg, po qd for 7 days relative to 17-methyl-testosterone; format: functional; method in brief: as §2

Compound: C[C@]12CC[C@H]3[C@@H](CCC4=C/C(=N/Oc5ccc([N+](=O)[O-])cc5[N+](=O)[O-])C=C[C@@]43C)[C@@H]1CC[C@@H]2O
- Activity [1]: 92.6%

Compound: CCCCCCC(=O)O[C@H]1CC[C@H]2[C@@H]3CC[C@H]4C/C(=N/Oc5ccc([N+](=O)[O-])cc5)CC[C@]4(C)[C@H]3CC[C@]12C
- Activity [2]: 100%

Compound: C[C@]12CC[C@H]3[C@@H](CCC4=C/C(=N/Oc5ccccn5)CC[C@@H]43)[C@@H]1CC[C@@H]2O
- Activity [1]: 100%

Compound: C[C@]12CC/C(=N\Oc3ccc([N+](=O)[O-])cc3C(F)(F)F)C[C@@H]1CC[C@@H]1[C@@H]2CC[C@]2(C)[C@@H](O)CC[C@@H]12
- Activity [3]: 0%

Compound: CC(=O)O[C@H]1CC[C@H]2[C@@H]3CC[C@H]4C/C(=N/Oc5ccc([N+](=O)[O-])cc5)[C@H](Cl)C[C@]4(C)[C@H]3CC[C@]12C [NISTERIME ACETATE]
- Activity [4]: 100%
- minimal effective dose [5]: > 90 mg/kg
- inhibition [6]: Active
- inhibition [7]: Active
- Activity [8]: inactive
- Activity [9]: inactive
- Activity [10]: inactive
- Activity [11]: inactive
- Activity [12]: inactive
- Activity [13]: inactive
- Activity [14]: inactive
- Activity [15]: inactive
- Activity [16]: inactive
- Activity [17]: inactive
- Activity [18]: inactive
- Activity [19]: inactive
- Activity [20]: Non-toxic
- Activity [21]: Non-toxic

Compound: C[C@]12CC/C(=N\Oc3ccc([N+](=O)[O-])cc3[N+](=O)[O-])C=C1CC[C@@H]1[C@@H]2CC[C@@]2(C)[C@H]1CC[C@]2(C)O
- Activity [1]: 2.2%

Compound: CC(=O)O[C@H]1CC[C@H]2[C@@H]3CC[C@H]4C/C(=N/Oc5ccc([N+](=O)[O-])cc5)CC[C@]4(C)[C@H]3CC[C@]12C
- Activity [4]: 96.6%
- Activity [22]: 2.5%
- minimal effective dose [5]: 30 mg/kg

Compound: C[C@]12CC/C(=N\Oc3ccc([N+](=O)[O-])cc3)C[C@@H]1CC[C@@H]1[C@@H]2CC[C@]2(C)C(=O)CC[C@@H]12
- Activity [2]: 100%

Compound: C[C@]12C[C@@H](Cl)/C(=N\Oc3ccc([N+](=O)[O-])cc3)C[C@@H]1CC[C@@H]1[C@@H]2CC[C@]2(C)[C@@H](O)CC[C@@H]12
- Activity [2]: 100%

Compound: C[C@]12CC/C(=N\Oc3ccc([N+](=O)[O-])cc3)C[C@@H]1CC[C@@H]1[C@@H]2CC[C@]2(C)/C(=N/O)CC[C@@H]12
- Activity [23]: 0%

Compound: C[C@]12CC[C@H]3[C@@H](CCC4=C/C(=N/Oc5ccc([N+](=O)[O-])cc5[N+](=O)[O-])CC[C@@H]43)[C@@H]1CC[C@@H]2O
- Activity [1]: 100%

Compound: C[C@]12CC[C@H]3[C@@H](CCC4=C/C(=N/Oc5ccc([N+](=O)[O-])cc5[N+](=O)[O-])CC[C@@]43C)[C@@H]1CC[C@@H]2O
- Activity [24]: 80.8%
- Activity [25]: 80%
- minimal effective dose [5]: 1.5 mg/kg
